Screening data (PubChem)
rRNA inh HTS: inhibits bacterial ribosomal RNA function over humanized ribosomes | E. coli WT GFP vs humanized-ribosome RFP mutants, fluorescence, 24 h; stronger effect = lower value; DMSO median 0, no signal -100 | GFP signal change (wild-type ribosome), % (no concentration beside the values) | actives 1.6% (n = 350,000) | AID 720706;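 active means significant combined selectivity score with lowered wild-type GFP, culture density cut under 30%, mutant RFP and density less affected; inactive means any of these conditions unmet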
PGC1a acetyl inh: modulators of PGC1a acetylation. inhibition, % at 15.6 µM. actives 0.17% (n = 350,000). U2OS PGC1a acetylation, AlphaScreen anti-acetyl-lysine; with virally co-expressed GCN5 acetyltransferase;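 active means every replicate shows inhibition of at least 40%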;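 further: 0% = neutral control wells and 100% = positive control wells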
SIRT5 block: inhibitors of human sirtuin-5 desuccinylase. actives 1.1% (n = 330,000). Purified SirT5, succinyl-peptide AMC, trypsin-coupled fluorescence. inhibition, % at 15 µM. Q9NXA8; in the data active means inhibition above about 15%
Target sequence (Q9NXA8 whole entry, looked up): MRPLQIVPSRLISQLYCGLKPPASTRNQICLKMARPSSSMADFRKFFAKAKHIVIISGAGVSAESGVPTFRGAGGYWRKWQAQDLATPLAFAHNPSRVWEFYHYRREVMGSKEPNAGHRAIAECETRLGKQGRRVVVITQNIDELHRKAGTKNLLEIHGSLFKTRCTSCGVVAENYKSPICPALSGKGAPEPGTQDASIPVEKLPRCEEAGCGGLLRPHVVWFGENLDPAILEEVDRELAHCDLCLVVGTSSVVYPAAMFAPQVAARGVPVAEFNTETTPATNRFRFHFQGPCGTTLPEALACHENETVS
C2C12 statin: suppressors of simvastatin-induced myotoxicity in C2C12 myotubes; ATP luminescence, 48 h; scaled: DMSO 0, geranylgeraniol control 100; rescue of ATP level, % at 7.49 µM; actives 0.78% (n = 330,000);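 active means mean ATP rescue above about 67%, or every replicate alone reaching that limit, limit read from the data, passing the limit was not always enough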;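 further: myotubes were challenged with 10 µM simvastatin during compound exposure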
S100A4 inh HTS: blocks human S100A4 binding to myosin IIA peptide. P26447. S100A4/TAMRA-MyoIIA peptide fluorescence polarization. inhibition, % at 10.7 µM. actives 0.14% (n = 360,000);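 active means mean inhibition of at least 70% across replicates, with every replicate also reaching that level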
Target sequence (P26447 whole entry, looked up): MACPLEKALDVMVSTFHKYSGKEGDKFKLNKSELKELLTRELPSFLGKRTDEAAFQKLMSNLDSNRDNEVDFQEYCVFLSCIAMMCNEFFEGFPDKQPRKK
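Test system: S100A4 monomer protein. Medium: HEPES buffer with Ca2+, pH 7.2. Reagent: fluorescent myosin IIA peptide, 5 nM. Compound dosing: single-point compound testing. Timing: 5 min between mix addition and reading. Benchmarks: DMSO neutral and TFP positive wells.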
Cneo AK release: Cryptococcus neoformans lysis via adenylate kinase release. C. neoformans lysis, adenylate kinase release luminescence, 4 h; normalised: neutral wells 0, clomiphene wells 100. lysis activity, % at 15 µM. actives 0.2% (n = 360,000). AID 651654;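 active means mean lysis activity across replicates of at least 80%, whatever share of replicates individually reach that level; inactive means mean lysis activity below 80%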
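Assay system: C. neoformans cells. Amount: yeast cell density of 5 × 10^6 cells/mL. Technique: AK luminescence. Buffer or medium: YPD. Times: static 4 h at 37 °C with compound, 1 h detection. Dosing: single-point compound dose. Read-out: lysis from increased AK signal.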
The depositor's hits bear a star; nt = no result shown. The list is not random: actives were taken first. Their share in the collection is about 3%.

SMILES | rRNA inh HTS | PGC1a acetyl inh | SIRT5 block | C2C12 statin | S100A4 inh HTS | Cneo AK release
CCN1CCc2c(sc(NC(=O)c3ccc(S(=O)(=O)N(C)CC4CCCO4)cc3)c2C(N)=O)C1 (stereo not drawn) | -8 | -6 | 24* | -2 | 2 | 0
O=C(C[n+]1cccc(CNC(=O)c2ccc(OC(F)F)cc2)c1)Nc1ccc(F)cc1 | -19* | nt | -9 | nt | -1 | nt
CC(/C=C/c1ccc(O)cc1)=NNc1ccccc1 | -21* | 2 | -10 | 1 | 2 | -2
COc1cccc(-c2cnc3c(c2)C(=O)N([C@H](C)CO)C[C@H](C)[C@H](CN(C)Cc2cccc(C)c2)O3)c1 | -5 | -2 | 4 | 117* | -8 | 0
O=C(Nc1ccc(S(=O)(=O)N2CCCCCC2)cc1)c1[nH]ncc1[N+](=O)[O-] | -40* | nt | 2 | 20 | 3 | -2
COc1ccc(-c2c[n+](CC(=O)N3c4ccccc4Sc4ccccc43)c3n2CCC3)cc1 | -45* | nt | -4 | nt | 0 | nt
CCCCNC(=O)CCn1ccc2cc(S(=O)(=O)N3CCCC3)ccc21 | 5 | 0 | 2 | -1 | 14 | 5
O=S(=O)(N[C@H]1CC[C@H](CCn2cc(C3CC3)nn2)O[C@H]1CO)c1ccc(F)cc1 | 0 | -11 | -1 | 2 | 7 | 19
COc1ccc(CNC(=O)CN(C(=O)c2csnn2)c2cccc3c2CCCC3)cc1 | 4 | 1 | -2 | 73* | -2 | 0
CC1CCN(S(=O)(=O)c2ccc(C(=O)N(C)C3CCS(=O)(=O)C3)cc2)CC1 (stereo not drawn) | 5 | nt | 25* | -2 | -15 | 1
COc1c(F)c(F)c(C(=O)Nc2ccc3oc(-c4ccncc4)nc3c2)c(F)c1F | nt | 6 | nt | -20 | nt | 4
CCC(=O)N[C@@H]1C=C[C@H](CC(=O)NCc2cc(F)cc(F)c2)O[C@@H]1CO | -1 | 2 | -1 | -4 | -9 | -8
CSc1ccc2c(c1)C(N1CCN(C)CC1)Cc1ccc(F)cc1S2 (stereo not drawn) | -48* | -4 | -5 | 0 | 1 | 3
CC(C)NC(=O)Nc1ccc2c(c1)C(=O)N([C@@H](C)CO)C[C@H](C)[C@@H](CN(C)S(=O)(=O)c1ccccc1)OCCCC[C@H](C)O2 | -1 | 10 | 1 | nt | -11 | -2
N#C[C@H]1[C@@H](c2ccccc2-c2ccccc2)[C@@H](CO)N1c1ncc(-c2ccccc2)s1 | -2 | -5 | 24* | nt | -1 | nt
C[C@@H]1CN([C@H](C)CO)C(=O)c2cc(N(C)C)ccc2O[C@@H](C)CCCCO[C@@H]1CN(C)C(=O)NC1CCCCC1 | 0 | -40 | 7 | 2 | 104* | 5
Cc1ccc(C2CC2C(=O)NNC(=S)Nc2cccc(Cl)c2)cc1 (stereo not drawn) | nt | 11 | nt | 81* | nt | 3
C[C@H](CO)N1C[C@H](C)[C@@H](CN(C)Cc2ccc(Oc3ccccc3)cc2)Oc2ccc(NC(=O)Nc3cccc4ccccc34)cc2CC1=O | 2 | -12 | 0 | 74* | 8 | 4
CCS(=O)(=O)N1CC(=O)N2[C@H](CO)[C@@H](c3ccc(-c4ccccc4F)cc3)[C@H]2C1 | -12 | -2 | 6 | nt | -26 | nt
C[C@H]1CN([C@@H](C)CO)C(=O)c2cc(N(C)C)ccc2O[C@@H]1CN(C)S(=O)(=O)c1cn(C)cn1 | 2 | -7 | -3 | -32 | 11 | 1
COc1ccc(CN2C(=O)COc3ccccc32)cc1 | 5 | 15 | -4 | 5 | -1 | -1
CCNC(=O)[C@@H]1[C@@H](CO)[C@@H]2Cn3c(cccc3=O)[C@@H]2N1C(=O)C1CCCC1 | 2 | -8 | 1 | -22 | 4 | -1
CC(C)NC(=O)N(C)C[C@@H]1Oc2ccc(NS(=O)(=O)c3ccccc3)cc2C(=O)N([C@H](C)CO)C[C@@H]1C | 2 | -1 | 1 | 19 | 112* | -1
O=C(CSc1nc2ccccc2c(=O)n1CC1CCCO1)Nc1ccccc1Cl (stereo not drawn) | -4 | -7 | 2 | 79* | 6 | -1
CCOc1ccccc1-n1c(=S)sc2c(=O)n(-c3ccc(C)cc3)c(=S)[nH]c21 | 7 | -1 | -3 | nt | -1 | nt
SMILES | rRNA inh HTS | PGC1a acetyl inh | SIRT5 block | C2C12 statin | S100A4 inh HTS | Cneo AK release
O=C1C(Cl)=C(NCCCN2CCOCC2)C(=O)N1CCc1ccccc1 | nt | 3 | nt | -29 | nt | nt
Cc1cccc(C)c1NC(=S)N(CCc1ccncc1)C(C)C | 2 | 0 | 16* | nt | 0 | nt
COc1ccccc1-c1cn(CC[C@H]2CC[C@H](NC(=O)C3CC3)[C@H](CO)O2)nn1 | 1 | 8 | 2 | -3 | -7 | -4
Cc1oc(-c2ccc(Cl)cc2)cc1C(=O)O | -17 | nt | -2 | 6 | 3 | nt
Cc1ccc(C(=O)Nc2nc(-c3ccc(F)cc3)cs2)o1 | -45 | -29 | -6 | 7 | 4 | 17
COc1ccc(N(Cc2cc(=O)[nH]c3ccccc23)C(=O)c2ccco2)cc1 | -2 | 8 | -3 | 135* | 0 | 2
O=C(C1CCCC1)N1CC(=O)N2[C@H](CO)[C@@H](c3ccc(C#Cc4cccc(F)c4)cc3)[C@H]2C1 | -44 | -5 | -1 | nt | 47 | nt
CC(C)CNC(=S)N1CCN(C(c2ccccc2)c2ccccc2)CC1 | 9 | nt | -2 | nt | 3 | nt
C[C@@H]1CN([C@@H](C)CO)C(=O)c2cc(-c3ccc(F)cc3)cnc2O[C@H]1CN(C)CC1CCCCC1 | 1 | -6 | 6 | -4 | 3 | 1
C[C@@H]1CN([C@@H](C)CO)C(=O)c2cc(-c3ccccc3F)cnc2O[C@@H]1CN(C)C(=O)C1CCOCC1 | 5 | 7 | -1 | -9 | 3 | 1
CCN(c1ccccc1)S(=O)(=O)c1ccc(Cl)nc1 | 5 | 6 | 2 | nt | -3 | nt
COCC(=O)N1CC(=O)N2[C@@H](CO)[C@H](c3ccc(C#CC(C)C)cc3)[C@@H]2C1 | 3 | 7 | -1 | nt | -24 | nt
COc1ccc2c3c([nH]c2c1)[C@H](CO)N(S(C)(=O)=O)CC31CN(CC2CC2)C1 | -1 | nt | 0 | nt | -22 | nt
COc1ccccc1-c1nnc(C2CCN(S(=O)(=O)c3ccccc3[N+](=O)[O-])CC2)o1 | -18* | -4 | 3 | 7 | -2 | -2
COC(=O)c1ccc2nc(-c3ccco3)c(Cc3cccc(Cl)c3)n2c1 | nt | nt | 2 | nt | -6 | nt
CCN(c1ccccc1)S(=O)(=O)c1ccc(NC(=O)c2nc(S(C)(=O)=O)ncc2Cl)cc1 | nt | nt | nt | -526 | nt | 3
CCc1cc(C(=O)c2ccc(OC)cc2)c(NC(=O)CCC(=O)O)s1 | -42* | -6 | -1 | nt | -6 | 0
